Data as given in ChEMBL document CHEMBL1122878, “New antihistaminic N-heterocyclic 4-piperidinamines. 3. Synthesis and antihistaminic activity of N-(4-piperidinyl)-3H-imidazo[4,5-b]pyridin-2-amines” (1985).

Key:
Format in all cases: functional
[1] = tested on: Rattus norvegicus; assay: In vivo antihistaminic activity after 2 hours of oral administration using 48/80 lethality test in rat.
How it was run: (§1)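 Male inbred Wistar rats, 230–270 g, starved overnight, housed at 21 ± 1 °C and 65 ± 5% RH. Protection was survival at 4 h. ED50 by Finney from five rats per dose, at least three doses in a geometric series 0.0025–40 mg/kg.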

[2] = tested on: Rattus norvegicus; assay: In vivo antihistaminic activity after 1 hour of subcutaneous administration using 48/80 lethality test in rat.; details: sc; how it was run: as §1
[3] = tested on: Cavia porcellus; assay: In vivo antihistaminic activity after 48 hr of oral administration using histamine lethality test in guinea pig.
How it was run: (§2)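 Male albino guinea pigs, 280–360 g. Compound given orally in twofold dose increments 3, 24, 48 or 96 h before an iv challenge with histamine dihydrochloride at 1.25 mg/kg. Protection was survival at 1 h. PD50 with confidence limits by Finney, using 4–6 animals per dose and time point, at least three doses from a geometric series 0.0025–5.0 mg/kg.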

[4] = tested on: Cavia porcellus; assay: In vivo antihistaminic activity after 3 hr of oral administration using histamine lethality test in guinea pig.; how it was run: as §2
[5] = tested on: Cavia porcellus; assay: In vivo antihistaminic activity after 24 hr of oral administration using histamine lethality test in guinea pig.; how it was run: as §2
[6] = tested on: Cavia porcellus; assay: In vivo antihistaminic activity after 3 hr of oral administration using histamine lethality test in guinea pig; how it was run: as §2
[7] = tested on: Cavia porcellus; assay: In vivo antihistaminic activity after 48 hr of oral administration using histamine lethality test in guinea pig; how it was run: as §2
[8] = tested on: Cavia porcellus; assay: In vivo antihistaminic activity after 24 hr of oral administration using histamine lethality test in guinea pig; how it was run: as §2
[9] = tested on: Cavia porcellus; assay: In vivo antihistaminic activity after 96 hr of oral administration using histamine lethality test in guinea pig; how it was run: as §2

SMILES | ED50 [1] | ED50 [2] | other results
Fc1ccc(Cn2c(NC3CCN(C/C=C/c4ccccc4)CC3)nc3cccnc32)cc1 | > 2.5 mg/kg | 1.25 mg/kg | 
c1ccc(Cn2c(NC3CCN(CCC(c4ccccc4)c4ccccc4)CC3)nc3cccnc32)cc1 |  | > 2.5 mg/kg | 
c1ccc(CCN2CCC(Nc3nc4cccnc4n3Cc3ccccc3)CC2)cc1 | > 2.5 mg/kg | 0.08 mg/kg | 
Oc1nc2ccccc2n1CCCN1CCC(Nc2nc3cccnc3n2Cc2ccc(F)cc2)CC1 | 2.5 mg/kg | 0.63 mg/kg | 
Cc1cccc(C)c1NC(=O)CN1CCC(Nc2nc3cccnc3n2Cc2ccccc2)CC1 |  | > 2.5 mg/kg | 
c1ccc(Cn2c(NC3CCN(C4CCCCC4)CC3)nc3cccnc32)cc1 | > 2.5 mg/kg | 0.63 mg/kg | 
O=C(NCCN1CCC(Nc2nc3cccnc3n2Cc2ccccc2)CC1)c1ccc(F)cc1 | 1.25 mg/kg | 0.08 mg/kg | 
O=C(CCCN1CCC(Nc2nc3cccnc3n2Cc2ccccc2)CC1)c1ccc(F)cc1 | 1.25 mg/kg | 0.31 mg/kg | 
Fc1ccc(Cn2c(NC3CCN(CCCC(c4ccc(F)cc4)c4ccc(F)cc4)CC3)nc3cccnc32)cc1 |  | > 2.5 mg/kg | 
CC(C)N1CCC(Nc2nc3cccnc3n2Cc2ccccc2)CC1 | > 2.5 mg/kg | 0.63 mg/kg | 
CN1CCC(Nc2nc3cccnc3n2Cc2ccccc2)CC1 | > 2.5 mg/kg | 0.08 mg/kg | 
CCCCN1CCC(Nc2nc3cccnc3n2Cc2ccccc2)CC1 | > 2.5 mg/kg | 0.16 mg/kg | 
Fc1ccc(Cn2c(NC3CCN(CCc4ccccc4)CC3)nc3cccnc32)cc1 | > 2.5 mg/kg | 0.31 mg/kg | 
CN(C)C(=O)C(CCN1CCC(Nc2nc3cccnc3n2Cc2ccccc2)CC1)(c1ccccc1)c1ccccc1 |  | > 2.5 mg/kg | 
C=CCN1CCC(Nc2nc3cccnc3n2Cc2ccccc2)CC1 | > 2.5 mg/kg | 0.31 mg/kg | 
Fc1ccc(Cn2c(NC3CCN(CCc4cccs4)CC3)nc3cccnc32)cc1 | > 2.5 mg/kg | 0.16 mg/kg | 
CN1CCC(Nc2nc3cccnc3n2Cc2ccc(F)cc2)CC1 | > 2.5 mg/kg | 0.08 mg/kg | 
Fc1ccc(OCCCN2CCC(Nc3nc4cccnc4n3Cc3ccccc3)CC2)cc1 | 1.25 mg/kg | 1.25 mg/kg | 
CCn1nnn(CCN2CCC(Nc3nc4cccnc4n3Cc3ccc(F)cc3)CC2)c1=O | > 2.5 mg/kg | 0.31 mg/kg | 
Fc1ccc(Cn2c(NC3CCN(CCCOc4ccccc4)CC3)nc3cccnc32)cc1 | 0.31 mg/kg | 0.31 mg/kg | 
c1ccc(Cn2c(NC3CCN(CCN4CCOCC4)CC3)nc3cccnc32)cc1 | 2.5 mg/kg | 0.63 mg/kg | 
COc1ccc(CCN2CCC(Nc3nc4cccnc4n3Cc3ccccc3)CC2)cc1 | 0.31 mg/kg | 0.16 mg/kg | 
O=C(CCCN1CCC(Nc2nc3cccnc3n2Cc2ccc(F)cc2)CC1)c1ccc(F)cc1 | 1.25 mg/kg | 0.04 mg/kg | 
COc1ccc(CCN2CCC(Nc3nc4cccnc4n3Cc3ccc(F)cc3)CC2)cc1 | 0.16 mg/kg | 0.31 mg/kg | ED50 [3]: 0.25 mg/kg; ED50 [4]: 0.16 mg/kg; ED50 [5]: 0.12 mg/kg
Fc1ccc(Cn2c(NC3CCN(CCc4ccccn4)CC3)nc3cccnc32)cc1 | 0.31 mg/kg | 0.04 mg/kg | 
C(=C\c1ccccc1)/CN1CCC(Nc2nc3cccnc3n2Cc2ccccc2)CC1 | 1.25 mg/kg | 1.25 mg/kg | 
c1ccc(Cn2c(NC3CCN(CC4COc5ccccc5O4)CC3)nc3cccnc32)cc1 (stereo not drawn) | > 2.5 mg/kg | 0.63 mg/kg | 
OC(COc1ccccc1)CN1CCC(Nc2nc3cccnc3n2Cc2ccccc2)CC1 (stereo not drawn) | 0.63 mg/kg | 0.16 mg/kg | 
c1ccc(Cn2c(NC3CCN(CCOc4ccccc4)CC3)nc3cccnc32)cc1 | 1.25 mg/kg | 0.31 mg/kg | 
COc1ccc(CCN2CCC(Nc3nc4ccccc4n3Cc3ccc(F)cc3)CC2)cc1 [ASTEMIZOLE] | 0.11 mg/kg | 0.11 mg/kg | ED50 [6]: 0.33 mg/kg; ED50 [7]: 0.04 mg/kg; ED50 [8]: 0.07 mg/kg; ED50 [9]: 0.19 mg/kg
